Experimental data pooled from the literature.
Lines come from different studies, so protocols differ.

| Structure (SMILES) | cell line | test | test system | conditions | measurement | result |
| --- | --- | --- | --- | --- | --- | --- |
| O=C(O)c1cccc2ccccc12 | K562 | cell growth or viability | – | – | IC50 | > 744 µM |
| N[C@@H](CC(=O)N1CCN(C(c2ccc(F)cc2)c2ccc(F)cc2)CC1)C(=O)N1Cc2ccccc2C1 | K562 | cell growth or viability, ATP luminescence | – | 60 µM | viability | 7% |
| CC(C)/N=C(\N)c1ccc(NC(=O)c2ccc(C(=O)Nc3ccc(/C(N)=N/C(C)C)cc3)cc2)cc1 | K562 | cell growth or viability | – | – | IC50 | 38.8 µM |
| Clc1ccc(COc2cncc(-c3cnn(C4CCNCC4)c3)c2)c(Cl)c1 | MDCK | – | Caco-2 | – | Papp | 10.9 ×10⁻⁶ cm/s |
| CC[C@@H](C)[C@H](N)C(=O)N1Cc2ccccc2C1 | K562 | cell growth or viability, ATP luminescence | – | 60 µM | viability | 92% |
| C#C[C@]1(COP(=O)(O)OP(=O)(O)OP(=O)(O)O)O[C@@H](n2cnc3c(N)nc(F)nc32)C[C@@H]1O | human PBMC | – | plasma | oral, 5 mg, single dose | half-life | 126 h |
| COc1ccccc1CN[C@H]1C2CCN(CC2)[C@H]1C(c1ccccc1)c1ccccc1 | human PBMC | cell growth or viability, MTS | – | – | CC50 | > 25 µM |
| CC(C)=CCc1c(O)c(CC=C(C)C)c2occ(-c3ccc(O)cc3)c(=O)c2c1O | K562 | cell growth or viability, MTT | – | 100 µg/mL | viability | 94% |
| Cc1cn([C@H]2C[C@H](N=[N+]=[N-])[C@@H](CO)O2)c(=O)[nH]c1=O | human PBMC | cell growth or viability | – | – | CC50 | > 100 µM |
| Cc1ccc2cccc(C(=O)O)c2c1 | K562 | cell growth or viability | – | – | IC50 | > 688 µM |
| C=C(C)C(O)Cc1c(O)c(CC=C(C)C)c2occ(-c3ccc(O)cc3)c(=O)c2c1O (centres unmarked) | K562 | cell growth or viability, MTT | – | 100 µg/mL | viability | 71.7% |
